Measured values: ChEMBL document CHEMBL3112537, “A novel series of 6-substituted 3-(pyrrolidin-1-ylmethyl)chromen-2-ones as selective monoamine oxidase (MAO) A inhibitors” (Eur J Med Chem, 2014)
Active and inactive are the calls of the source. The rule behind the calls is not given here.

Experiments:
[1] = target: T1, Amine oxidase [flavin-containing] B (Homo sapiens, UniProt P27338); assay: Inhibition of MAO-B (unknown origin)
T1 sequence (P27338 whole entry): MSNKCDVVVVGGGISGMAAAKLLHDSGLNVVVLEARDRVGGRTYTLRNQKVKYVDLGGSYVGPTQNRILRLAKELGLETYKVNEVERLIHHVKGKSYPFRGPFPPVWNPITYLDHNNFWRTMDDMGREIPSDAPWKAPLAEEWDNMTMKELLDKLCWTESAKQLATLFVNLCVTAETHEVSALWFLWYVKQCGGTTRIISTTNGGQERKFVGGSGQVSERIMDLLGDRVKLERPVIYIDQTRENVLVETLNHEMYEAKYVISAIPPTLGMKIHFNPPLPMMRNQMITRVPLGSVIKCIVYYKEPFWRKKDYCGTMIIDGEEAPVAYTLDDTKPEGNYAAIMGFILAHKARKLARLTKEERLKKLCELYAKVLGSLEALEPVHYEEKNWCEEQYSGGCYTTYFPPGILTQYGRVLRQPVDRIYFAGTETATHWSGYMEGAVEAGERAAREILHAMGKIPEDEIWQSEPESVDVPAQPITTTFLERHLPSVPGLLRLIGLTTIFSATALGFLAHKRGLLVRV

[2] = target: T2, Amine oxidase [flavin-containing] A (Homo sapiens, UniProt P21397); assay: Inhibition of MAO-A (unknown origin)
T2 sequence (P21397 whole entry): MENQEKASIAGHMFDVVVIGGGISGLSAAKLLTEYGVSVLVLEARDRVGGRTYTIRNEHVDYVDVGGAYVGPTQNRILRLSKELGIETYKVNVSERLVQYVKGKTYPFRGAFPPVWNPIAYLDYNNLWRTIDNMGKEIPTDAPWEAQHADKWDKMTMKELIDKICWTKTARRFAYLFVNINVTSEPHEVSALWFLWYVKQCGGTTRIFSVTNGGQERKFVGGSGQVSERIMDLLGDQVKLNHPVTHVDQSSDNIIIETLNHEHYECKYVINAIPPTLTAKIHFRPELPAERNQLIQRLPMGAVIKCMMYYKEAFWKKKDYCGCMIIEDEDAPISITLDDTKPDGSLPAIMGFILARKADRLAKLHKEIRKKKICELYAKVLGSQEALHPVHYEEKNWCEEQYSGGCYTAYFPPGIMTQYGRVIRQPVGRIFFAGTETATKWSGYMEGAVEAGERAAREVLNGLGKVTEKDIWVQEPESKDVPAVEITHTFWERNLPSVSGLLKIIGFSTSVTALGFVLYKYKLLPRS

[3] = test system: Rattus norvegicus; assay: In vivo inhibition of MAO-A in Sprague-Dawley rat assessed as 3,4-dihydroxyphenylacetic acid level in brain striatum at 86 umol/kg, sc after 1 hr by HPLC/EC analysis relative to control; format: functional; parameters: scale not given: the % may be the effect or the level left
In short: (§1)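 Freely moving rats dosed subcutaneously and sacrificed 1 h later. Striatal DOPAC, 3-MT and 5-HIAA were measured post mortem and expressed as % of saline control (n = 4). Significance was by Student's t-test, P < 0.05.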

[4] = test system: Rattus norvegicus; assay: In vivo inhibition of MAO-A in Sprague-Dawley rat assessed as 5-hydroxyindoleacetic acid in brain striatum at 86 umol/kg, sc after 1 hr by HPLC/EC analysis relative to control; format: functional; parameters: scale not given: the % may be the effect or the level left; in short: as §1
[5] = test system: Rattus norvegicus; assay: In vivo inhibition of MAO-A in Sprague-Dawley rat assessed as 3-methoxytyramine level in brain striatum at 86 umol/kg, sc after 1 hr by HPLC/EC analysis relative to control; format: functional; parameters: scale not given: the % may be the effect or the level left; in short: as §1
[6] = Metabolic stability in rat liver microsomes assessed as compound remaining at 5 uM after 60 mins by LC-MS/MS analysis; format: ADME; conditions: read-out: Stability
In short: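 Incubation with rat liver microsomes, read as % of compound remaining after 60 min.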

[7] = target: T2, Amine oxidase [flavin-containing] A; assay: Inhibition of human recombinant MAO-A assessed as kynuramine oxidation to 4-hydroxyquinoline after 40 mins by LC-MS/MS analysis
In short: (§2)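 Human MAO A and MAO B inhibition using kynuramine as a mixed substrate for both isoforms. IC50 is given as the mean ± SE of duplicate determinations.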

[8] = target: T1, Amine oxidase [flavin-containing] B; assay: Inhibition of human recombinant MAO-B assessed as kynuramine oxidation to 4-hydroxyquinoline after 40 mins by LC-MS/MS analysis; in short: as §2
[9] = target: D(2) dopamine receptor (Homo sapiens, UniProt P14416); assay: Antagonist activity at dopamine D2 receptor (unknown origin) expressed in HEK cells co-expressing Gqi5 assessed as inhibition of dopamine-induced effect by FLIPR assay; format: cell-based, HEK293
Sequence of D(2) dopamine receptor (P14416 whole entry): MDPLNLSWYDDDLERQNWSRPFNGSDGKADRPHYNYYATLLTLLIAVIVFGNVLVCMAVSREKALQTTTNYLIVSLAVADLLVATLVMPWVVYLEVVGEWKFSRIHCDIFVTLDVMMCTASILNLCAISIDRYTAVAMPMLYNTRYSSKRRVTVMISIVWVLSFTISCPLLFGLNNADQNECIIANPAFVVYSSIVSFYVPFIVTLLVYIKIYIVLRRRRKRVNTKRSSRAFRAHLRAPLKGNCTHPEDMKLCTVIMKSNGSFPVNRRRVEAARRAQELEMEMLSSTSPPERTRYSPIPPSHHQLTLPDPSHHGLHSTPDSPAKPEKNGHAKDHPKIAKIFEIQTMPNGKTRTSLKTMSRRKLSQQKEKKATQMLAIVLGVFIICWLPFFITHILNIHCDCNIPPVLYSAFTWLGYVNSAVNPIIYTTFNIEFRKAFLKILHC

[10] = test system: Rattus norvegicus; assay: In vivo inhibition of MAO-A in Sprague-Dawley rat assessed as 3,4-dihydroxyphenylacetic acid level in brain striatum at 37 umol/kg, sc after 1 hr by HPLC/EC analysis relative to control; format: functional; parameters: scale not given: the % may be the effect or the level left; in short: as §1
[11] = test system: Rattus norvegicus; assay: In vivo inhibition of MAO-A in Sprague-Dawley rat assessed as 5-hydroxyindoleacetic acid in brain striatum at 37 umol/kg, sc after 1 hr by HPLC/EC analysis relative to control; format: functional; parameters: scale not given: the % may be the effect or the level left; in short: as §1
[12] = test system: Rattus norvegicus; assay: In vivo inhibition of MAO-A in Sprague-Dawley rat assessed as 3-methoxytyramine level in brain striatum at 37 umol/kg, sc after 1 hr by HPLC/EC analysis relative to control; format: functional; parameters: scale not given: the % may be the effect or the level left; in short: as §1
[13] = target: T3, Adrenergic receptor alpha-1 (Rattus norvegicus) (UniProt P15823+P23944+P43140); assay: Displacement of [3H]-prazosin from rat alpha-1 adrenergic receptor at 10 uM relative to control
In short: (§3)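 Competition binding run by a contract lab, read as % inhibition of control specific binding at a single test concentration. Radioligand per target: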

[14] = target: 5-hydroxytryptamine receptor 2A (Homo sapiens) (UniProt P28223); assay: Displacement of [3H]-ketanserin from human 5-HT2A receptor at 1 uM relative to control; in short: as §3
Sequence of 5-hydroxytryptamine receptor 2A (Homo sapiens) (P28223 whole entry): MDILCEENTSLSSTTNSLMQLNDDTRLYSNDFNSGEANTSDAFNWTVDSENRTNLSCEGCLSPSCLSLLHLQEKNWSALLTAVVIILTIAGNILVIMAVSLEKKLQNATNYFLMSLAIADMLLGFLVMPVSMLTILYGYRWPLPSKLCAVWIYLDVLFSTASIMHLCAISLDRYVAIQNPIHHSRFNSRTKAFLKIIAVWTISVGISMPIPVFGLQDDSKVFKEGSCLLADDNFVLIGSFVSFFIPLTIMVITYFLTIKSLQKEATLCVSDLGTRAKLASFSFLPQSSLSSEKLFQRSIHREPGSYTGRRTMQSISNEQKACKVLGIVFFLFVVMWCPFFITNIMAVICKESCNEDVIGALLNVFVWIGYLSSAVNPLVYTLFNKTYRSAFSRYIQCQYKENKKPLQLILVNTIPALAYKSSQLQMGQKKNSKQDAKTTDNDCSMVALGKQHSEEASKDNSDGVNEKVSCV

[15] = test system: Rattus norvegicus; assay: In vivo inhibition of MAO-A in Sprague-Dawley rat assessed as increase in 3-methoxytyramine level in brain striatum at 43 umol/kg, sc up to 2 hrs by microdialysis method; format: functional, organism-based
In short: (§4)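 Single subcutaneous dose to freely moving rats. Striatal DOPAC and 3-MT were sampled by microdialysis and measured by HPLC/EC over 2 h after dosing at time 0. Levels are expressed as % of saline control (n = 1–2).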

[16] = test system: Rattus norvegicus; assay: In vivo inhibition of MAO-A in Sprague-Dawley rat assessed as decrease in 3,4-dihydroxyphenylacetic acid level in brain striatum at 43 umol/kg, sc up to 2 hrs by microdialysis method; format: functional, organism-based; in short: as §4
[17] = target: Sodium-dependent serotonin transporter (Homo sapiens) (UniProt P31645); assay: Displacement of [3H]-imipramine from human serotonin transporter at 10 uM relative to control; in short: as §3
Sequence of Sodium-dependent serotonin transporter (Homo sapiens) (P31645 whole entry, looked up): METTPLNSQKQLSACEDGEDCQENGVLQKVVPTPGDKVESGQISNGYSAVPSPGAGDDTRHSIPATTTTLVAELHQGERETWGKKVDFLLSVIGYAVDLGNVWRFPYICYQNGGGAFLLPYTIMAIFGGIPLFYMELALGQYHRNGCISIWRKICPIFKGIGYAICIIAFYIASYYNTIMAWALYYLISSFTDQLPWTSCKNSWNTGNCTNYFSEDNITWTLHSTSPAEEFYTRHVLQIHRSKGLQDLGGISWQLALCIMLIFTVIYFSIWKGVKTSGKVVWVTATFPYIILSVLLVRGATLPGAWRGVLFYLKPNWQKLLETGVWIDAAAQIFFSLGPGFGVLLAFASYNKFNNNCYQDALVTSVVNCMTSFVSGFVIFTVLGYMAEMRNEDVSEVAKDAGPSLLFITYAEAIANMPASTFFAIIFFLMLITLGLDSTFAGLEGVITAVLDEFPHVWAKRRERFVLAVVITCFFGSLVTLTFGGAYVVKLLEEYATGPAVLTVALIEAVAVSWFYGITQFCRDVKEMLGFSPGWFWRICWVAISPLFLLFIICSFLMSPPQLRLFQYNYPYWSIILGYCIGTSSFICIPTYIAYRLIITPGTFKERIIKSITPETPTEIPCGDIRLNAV

[18] = target: Sodium-dependent noradrenaline transporter (Homo sapiens) (UniProt P23975); assay: Displacement of [3H]-nisoxetin from human norepinephrine transporter at 1 uM relative to control; in short: as §3
Sequence of Sodium-dependent noradrenaline transporter (Homo sapiens) (P23975 whole entry): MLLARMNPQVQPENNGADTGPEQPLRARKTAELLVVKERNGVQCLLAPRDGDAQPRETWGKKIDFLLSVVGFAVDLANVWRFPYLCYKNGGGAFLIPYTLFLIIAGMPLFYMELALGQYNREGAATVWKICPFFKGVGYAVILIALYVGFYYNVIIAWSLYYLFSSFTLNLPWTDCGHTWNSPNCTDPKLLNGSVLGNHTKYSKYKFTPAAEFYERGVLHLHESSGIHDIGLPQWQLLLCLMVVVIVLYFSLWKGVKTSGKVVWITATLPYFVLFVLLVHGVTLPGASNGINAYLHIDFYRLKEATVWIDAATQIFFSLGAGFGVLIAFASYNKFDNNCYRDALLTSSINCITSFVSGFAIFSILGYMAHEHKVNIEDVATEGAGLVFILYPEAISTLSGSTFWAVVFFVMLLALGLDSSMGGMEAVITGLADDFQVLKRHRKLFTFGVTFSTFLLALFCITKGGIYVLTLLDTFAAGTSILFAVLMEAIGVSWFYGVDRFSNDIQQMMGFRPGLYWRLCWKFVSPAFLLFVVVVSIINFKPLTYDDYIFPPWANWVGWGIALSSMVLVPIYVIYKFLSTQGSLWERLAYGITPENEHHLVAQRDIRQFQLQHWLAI

[19] = target: Histamine H1 receptor (Homo sapiens) (UniProt P35367); assay: Displacement of histamine from human histamine H1 receptor at 1 uM relative to control; in short: as §3
Sequence of Histamine H1 receptor (Homo sapiens) (P35367 whole entry): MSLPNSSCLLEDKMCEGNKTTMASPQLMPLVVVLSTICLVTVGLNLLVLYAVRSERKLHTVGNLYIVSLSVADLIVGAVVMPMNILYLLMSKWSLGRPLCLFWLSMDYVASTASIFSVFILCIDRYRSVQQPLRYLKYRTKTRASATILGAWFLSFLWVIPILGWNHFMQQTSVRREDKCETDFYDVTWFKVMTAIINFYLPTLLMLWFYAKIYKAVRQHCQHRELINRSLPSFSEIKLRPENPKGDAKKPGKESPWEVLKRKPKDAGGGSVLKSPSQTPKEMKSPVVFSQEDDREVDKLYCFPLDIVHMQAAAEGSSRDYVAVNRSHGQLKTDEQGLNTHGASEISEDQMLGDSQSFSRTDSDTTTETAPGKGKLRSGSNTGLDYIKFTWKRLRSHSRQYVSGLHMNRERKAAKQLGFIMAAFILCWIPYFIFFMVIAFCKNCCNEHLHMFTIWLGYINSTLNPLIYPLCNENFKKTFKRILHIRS

[20] = target: T4, 5-hydroxytryptamine receptor 1A (Homo sapiens) (UniProt P08908); assay: Displacement of [3H]8-OH-DPAT from human 5-HT1A receptor at 1 uM relative to control; in short: as §3
T4 sequence (whole entry): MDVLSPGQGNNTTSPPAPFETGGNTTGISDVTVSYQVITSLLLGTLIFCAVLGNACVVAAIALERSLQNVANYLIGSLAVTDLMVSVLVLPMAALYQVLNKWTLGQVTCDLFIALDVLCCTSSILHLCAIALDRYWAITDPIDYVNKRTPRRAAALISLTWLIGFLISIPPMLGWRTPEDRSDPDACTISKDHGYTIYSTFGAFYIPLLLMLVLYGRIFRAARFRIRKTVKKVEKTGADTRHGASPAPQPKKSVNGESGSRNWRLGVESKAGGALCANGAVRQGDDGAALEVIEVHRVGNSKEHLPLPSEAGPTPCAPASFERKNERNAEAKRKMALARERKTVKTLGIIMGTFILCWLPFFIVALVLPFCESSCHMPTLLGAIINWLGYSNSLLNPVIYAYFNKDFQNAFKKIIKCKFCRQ

[21] = organism: Homo sapiens; assay: Selectivity index, ratio of IC50 for human recombinant MAO-B to IC50 for human recombinant MAO-A
In short: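 Selectivity index for MAO A = IC50(MAO B)/IC50(MAO A), with both human isoforms assayed against kynuramine substrate.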

[22] = target: Sodium-dependent dopamine transporter (Homo sapiens) (UniProt Q01959); assay: Displacement of [3H]BTCP from human dopamine transporter at 1 uM relative to control; in short: as §3
Sequence of Sodium-dependent dopamine transporter (Homo sapiens) (Q01959 whole entry): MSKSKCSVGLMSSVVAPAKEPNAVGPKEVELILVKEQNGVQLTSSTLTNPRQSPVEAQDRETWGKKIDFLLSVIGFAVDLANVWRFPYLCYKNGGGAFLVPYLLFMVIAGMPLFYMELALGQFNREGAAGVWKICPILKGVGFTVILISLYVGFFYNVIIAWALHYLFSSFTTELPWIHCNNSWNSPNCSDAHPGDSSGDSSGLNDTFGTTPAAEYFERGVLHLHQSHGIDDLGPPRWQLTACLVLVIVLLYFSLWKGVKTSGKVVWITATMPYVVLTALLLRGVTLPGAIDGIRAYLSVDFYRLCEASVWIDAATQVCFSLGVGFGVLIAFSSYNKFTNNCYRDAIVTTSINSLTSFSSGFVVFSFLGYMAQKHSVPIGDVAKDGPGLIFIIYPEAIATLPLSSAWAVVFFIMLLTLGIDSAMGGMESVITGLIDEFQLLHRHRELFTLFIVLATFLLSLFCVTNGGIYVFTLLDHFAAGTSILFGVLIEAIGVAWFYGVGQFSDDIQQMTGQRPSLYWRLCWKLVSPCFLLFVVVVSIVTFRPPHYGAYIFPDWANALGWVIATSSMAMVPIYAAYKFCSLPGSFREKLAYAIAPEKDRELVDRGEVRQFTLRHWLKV

[23] = target: Adrenergic receptor alpha-2 (Rattus norvegicus) (UniProt P22086+P19328+P22909); assay: Displacement of [3H]-RX-821002 from rat alpha-2 adrenergic receptor at 1 uM relative to control; in short: as §3
[24] = target: T3, Adrenergic receptor alpha-1 (Rattus norvegicus); assay: Displacement of [3H]-prazosin from rat alpha-1 adrenergic receptor at 1 uM relative to control; in short: as §3
[25] = target: Sodium-dependent serotonin transporter (Homo sapiens) (UniProt P31645); assay: Displacement of [3H]-imipramine from human serotonin transporter at 1 uM relative to control; in short: as §3
[26] = test system: Rattus norvegicus; assay: In vivo inhibition of MAO-A in Sprague-Dawley rat assessed as 5-hydroxyindoleacetic acid in brain striatum at 53 umol/kg, sc after 1 hr by HPLC/EC analysis relative to control; format: functional; parameters: scale not given: the % may be the effect or the level left
In short: (§5)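 Freely moving rats were given a subcutaneous dose and sacrificed 1 h later. Striatal DOPAC, 3-MT and 5-HIAA were measured post mortem and expressed as % of saline control (n = 4). Significance was tested by Student's t-test (P < 0.05).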

[27] = test system: Rattus norvegicus; assay: In vivo inhibition of MAO-A in Sprague-Dawley rat assessed as 3,4-dihydroxyphenylacetic acid level in brain striatum at 53 umol/kg, sc after 1 hr by HPLC/EC analysis relative to control; format: functional; parameters: scale not given: the % may be the effect or the level left; in short: as §5
[28] = test system: Rattus norvegicus; assay: In vivo inhibition of MAO-A in Sprague-Dawley rat assessed as 3-methoxytyramine level in brain striatum at 53 umol/kg, sc after 1 hr by HPLC/EC analysis relative to control; format: functional; parameters: scale not given: the % may be the effect or the level left; in short: as §5
[29] = test system: Rattus norvegicus; assay: In vivo inhibition of MAO-A in Sprague-Dawley rat assessed as 3-methoxytyramine level in brain striatum at 80 umol/kg, sc after 1 hr by HPLC/EC analysis relative to control; format: functional; parameters: scale not given: the % may be the effect or the level left; in short: as §1
[30] = test system: Rattus norvegicus; assay: In vivo inhibition of MAO-A in Sprague-Dawley rat assessed as 3,4-dihydroxyphenylacetic acid level in brain striatum at 80 umol/kg, sc after 1 hr by HPLC/EC analysis relative to control; format: functional; parameters: scale not given: the % may be the effect or the level left; in short: as §1
[31] = test system: Rattus norvegicus; assay: In vivo inhibition of MAO-A in Sprague-Dawley rat assessed as 5-hydroxyindoleacetic acid in brain striatum at 80 umol/kg, sc after 1 hr by HPLC/EC analysis relative to control; format: functional; parameters: scale not given: the % may be the effect or the level left; in short: as §1

## O=C(O)c1cc2cc([N+](=O)[O-])ccc2oc1=O
[1]
  IC50: 0.0195 µM
[2]
  IC50: 0.0676 µM

## Nc1ccc2oc(=O)c(CN3CCCC3)cc2c1 [listing 1 of 2 here]
[3]
  Activity: 45%
[4]
  Activity: 72%
[5]
  Activity: 170%
[6]
  remaining at 1 h, 5 µM: 80%
[7]
  IC50: 3.77 µM
[8]
  IC50: > 100 µM
[9]
  IC50: 16.3 µM

## O=C(NCCN1CCOCC1)c1ccc(Cl)cc1 [MOCLOBEMIDE]
[10]
  Activity: 18%
[11]
  Activity: 80%
[12]
  Activity: 398%

## Nc1ccc2oc(=O)c(CN3CCCC3)cc2c1 [listing 2 of 2 here]
[13]
  inhibition: 4%
[14]
  inhibition: -4%
[15]
  inhibition: Active
[16]
  inhibition: Active
[17]
  inhibition: 1%
[18]
  inhibition: -2%
[19]
  inhibition: 13%
[20]
  inhibition: 0%
[21]
  Ratio IC50: > 26.5
[22]
  inhibition: 0%
[23]
  inhibition: 2%

## O=c1oc2ccc(C(F)(F)F)cc2cc1CN1CCCC1
[24]
  inhibition: 4%
[14]
  inhibition: 20%
[18]
  inhibition: 1%
[25]
  inhibition: -4%
[19]
  inhibition: 4%
[20]
  inhibition: 8%
[21]
  Ratio IC50: > 11.8
[22]
  inhibition: 8%
[23]
  inhibition: 20%

## C#CCN(C)[C@H](C)Cc1ccccc1 [SELEGILINE]
[26]
  Activity: 96%
[27]
  Activity: 36%
[28]
  Activity: 146%

## O=c1oc2ccc(O)cc2cc1CN1CCCC1
[29]
  Activity: 126%
[30]
  Activity: 47%
[31]
  Activity: 86%
[7]
  IC50: 1.46 µM
[8]
  IC50: > 100 µM
